The results in this text go back to ChEMBL document CHEMBL3414471 (J Med Chem, 2015).

Data set [1] has as its target 5-hydroxytryptamine receptor 2B (Homo sapiens, UniProt P41595). Briefly: Agonist activity at 5HT2B receptor (unknown origin) relative to control. A digest of the protocol: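 Flp-In-293 cells stably expressing human 5-HT2A, 5-HT2B or 5-HT2C-INI; grown 24–48 h in DMEM/10% dialyzed FBS, plated on poly-L-Lys at 12000 cells/well in 1% dialyzed FBS for 24 h. Loaded 1 h at 37 °C with calcium dye in HBSS, 20 mM Hepes pH 7.40, 2.5 mM probenecid.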

The target of data set [2] is T1, 5-hydroxytryptamine receptor 2C (Homo sapiens) (UniProt P28335).
T1 sequence (whole entry): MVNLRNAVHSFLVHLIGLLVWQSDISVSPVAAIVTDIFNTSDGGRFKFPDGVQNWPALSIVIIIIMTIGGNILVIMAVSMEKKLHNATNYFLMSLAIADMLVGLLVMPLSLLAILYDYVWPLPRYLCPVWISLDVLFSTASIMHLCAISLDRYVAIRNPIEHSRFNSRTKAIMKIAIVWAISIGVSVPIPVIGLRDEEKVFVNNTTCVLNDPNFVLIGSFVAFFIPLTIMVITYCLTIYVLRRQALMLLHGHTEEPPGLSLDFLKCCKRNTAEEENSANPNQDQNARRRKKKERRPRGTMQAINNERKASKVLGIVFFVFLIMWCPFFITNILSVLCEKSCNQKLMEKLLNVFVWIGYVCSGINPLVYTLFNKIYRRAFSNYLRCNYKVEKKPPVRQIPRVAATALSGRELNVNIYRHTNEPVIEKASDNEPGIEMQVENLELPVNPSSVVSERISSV
Briefly: (§1) Agonist activity at 5HT2C receptor (unknown origin) relative to control.

The target of data set [3] is T2, 5-hydroxytryptamine receptor 2C (Homo sapiens, UniProt P28335).
T2 sequence (P28335 whole entry): T1 sequence (whole entry)
Described as §1.

The species entered for another data set is Homo sapiens. Nature of the data set: Selectivity ratio of EC50 for 5HT2B receptor (unknown origin) to EC50 for 5HT2C receptor (unknown origin).
Data set [4] can be described thus: Bioavailability in mouse. The class given is ADME, organism-based. Particulars: in vivo.

5-hydroxytryptamine receptor 2B, sequence (P41595 whole entry): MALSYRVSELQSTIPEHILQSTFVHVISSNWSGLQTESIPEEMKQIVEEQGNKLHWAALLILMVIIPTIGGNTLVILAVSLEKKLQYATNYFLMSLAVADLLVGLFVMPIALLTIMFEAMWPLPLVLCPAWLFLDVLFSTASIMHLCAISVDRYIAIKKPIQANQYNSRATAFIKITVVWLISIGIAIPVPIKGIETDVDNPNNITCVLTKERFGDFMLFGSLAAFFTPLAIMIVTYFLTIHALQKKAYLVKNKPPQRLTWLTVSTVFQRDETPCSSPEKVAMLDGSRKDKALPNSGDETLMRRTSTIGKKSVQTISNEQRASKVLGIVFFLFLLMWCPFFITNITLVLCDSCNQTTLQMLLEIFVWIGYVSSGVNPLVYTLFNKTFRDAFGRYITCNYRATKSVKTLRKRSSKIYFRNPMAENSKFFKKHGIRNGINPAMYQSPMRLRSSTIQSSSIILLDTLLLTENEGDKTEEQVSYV

As a reminder, the EC50 is the midpoint of the concentration-response curve. For orientation: Emax means the maximal effect, on the per cent scale that the assay sets. Take `Clc1cccc(COc2cncc(N3CCNCC3)n2)c1`: the 50% effective concentration (EC50) in data set [1] came to 0.0653 µM; in data set [3], 0.00011 µM. The Emax in data set [1] was 57%; in data set [2] it was 93%. Moreover, the Ratio EC50 in the data set listed under Homo sapiens is 600.

A word on the bioavailability: it is dose-corrected exposure relative to a reference, in per cent. A high value points to good availability. `NC[C@H]1C[C@@H]1c1cc(O)ccc1OCC1CC1`: the bioavailability in data set [4] amounted to 3.2%.
